# Source: ChEMBL document CHEMBL1140876, “Synthesis and antibacterial property of quinolines with potent DNA gyrase activity” (2009)
# The source made the active and inactive calls. The rule behind the calls is not given here.
# Experiments:
# [1] = Inhibition of DNA gyrase assessed as conversion of relaxed pBR322 to supercoiled form
# Procedure, shortened: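 Supercoiling in 15 µL reactions: gyrase assay buffer, 150 ng relaxed pBR322, 2–3 µL purified DNA gyrase, 3 h at 37 °C (E. coli); stopped with 50% glycerol/0.25% bromophenol blue; 1% agarose in 1× TBE pH 8.3, 90 V 3 h; ethidium bromide stain; supercoiled band brightness by densitometry. Ciprofloxacin comparator.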
# [2] = Inhibition of DNA gyrase assessed as pBR322 DNA relaxation at 1 uM
# Procedure, shortened: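 Relaxation without ATP: gyrase (60 nM) with supercoiled pBR322 DNA (6 nM) and drug at […] for 1 h at 37 °C; relaxation judged by gel. Ciprofloxacin, novobiocin and nalidixic acid comparators.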
# Staphylococcus aureus [3] = assay: Antimicrobial activity against Staphylococcus aureus by broth microdilution assay; format: functional
# Procedure, shortened: (§1)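 Broth microdilution per NCCLS 1997 in 96-well plate; final inoculum 10^5 cfu/mL; incubated 35.7 °C in air 18–20 h; MIC read as lowest concentration with no visible growth.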
# Escherichia coli [4] = assay: Antimicrobial activity against Escherichia coli by broth microdilution assay; format: functional; procedure, shortened: as §1
# Pseudomonas aeruginosa [5] = assay: Antimicrobial activity against Pseudomonas aeruginosa by broth microdilution assay; format: functional; procedure, shortened: as §1
# Klebsiella pneumoniae [6] = assay: Antimicrobial activity against Klebsiella pneumoniae by broth microdilution assay; format: functional; procedure, shortened: as §1
# Salmonella typhi = assay: Antimicrobial activity against Salmonella typhi by broth microdilution assay; format: functional, Salmonella enterica subsp. enterica serovar Typhi; settings: Salmonella enterica
# Procedure, shortened: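 Broth microdilution in 96-well plates following the NCCLS 1997 protocol. Final inoculum was 10^5 cfu/mL, with a control organism run alongside. Plates were incubated at 35.7 °C in air for 18–20 h. MIC is the lowest concentration with no visible growth.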
# Bacillus subtilis [7] = assay: Antimicrobial activity against Bacillus subtilis by broth microdilution assay; format: functional; procedure, shortened: as §1
# Staphylococcus aureus [8] = assay: Antimicrobial activity against Staphylococcus aureus at 5 ug after 24 hrs by disk diffusion method; format: functional; settings: read-out: IZ
# Procedure, shortened: (§2)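 Inoculum made in 0.85% saline against McFarland standard, swabbed evenly onto nutrient agar; sterile filter-paper discs set equidistant and loaded with equal volumes of drug at varying amounts; zone of inhibition measured after 24 h at 37 °C; ciprofloxacin reference.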
# Pseudomonas aeruginosa [9] = assay: Antimicrobial activity against Pseudomonas aeruginosa at 5 ug after 24 hrs by disk diffusion method; format: functional; settings: read-out: IZ; procedure, shortened: as §2
# Klebsiella pneumoniae [10] = assay: Antimicrobial activity against Klebsiella pneumoniae at 5 ug after 24 hrs by disk diffusion method; format: functional; settings: read-out: IZ; procedure, shortened: as §2
# Salmonella typhimurium [11] = assay: Antimicrobial activity against Salmonella Typhimurium at 5 ug after 24 hrs by disk diffusion method; format: functional, Salmonella enterica subsp. enterica serovar Typhimurium; settings: Salmonella enterica, read-out: IZ; procedure, shortened: as §2
# Bacillus subtilis [12] = assay: Antimicrobial activity against Bacillus subtilis at 5 ug after 24 hrs by disk diffusion method; format: functional; settings: read-out: IZ; procedure, shortened: as §2
# Staphylococcus aureus [13] = assay: Antimicrobial activity against Staphylococcus aureus at 10 ug after 24 hrs by disk diffusion method; format: functional; settings: read-out: IZ; procedure, shortened: as §2
# Escherichia coli [14] = assay: Antimicrobial activity against Escherichia coli at 10 ug after 24 hrs by disk diffusion method; format: functional; settings: read-out: IZ; procedure, shortened: as §2
# Pseudomonas aeruginosa [15] = assay: Antimicrobial activity against Pseudomonas aeruginosa at 10 ug after 24 hrs by disk diffusion method; format: functional; settings: read-out: IZ; procedure, shortened: as §2
# Klebsiella pneumoniae [16] = assay: Antimicrobial activity against Klebsiella pneumoniae at 10 ug after 24 hrs by disk diffusion method; format: functional; settings: read-out: IZ; procedure, shortened: as §2
# Salmonella typhimurium [17] = assay: Antimicrobial activity against Salmonella Typhimurium at 10 ug after 24 hrs by disk diffusion method; format: functional, Salmonella enterica subsp. enterica serovar Typhimurium; settings: Salmonella enterica, read-out: IZ; procedure, shortened: as §2
# Bacillus subtilis [18] = assay: Antimicrobial activity against Bacillus subtilis at 10 ug after 24 hrs by disk diffusion method; format: functional; settings: read-out: IZ; procedure, shortened: as §2
# Staphylococcus aureus [19] = assay: Antimicrobial activity against Staphylococcus aureus at 15 ug after 24 hrs by disk diffusion method; format: functional; settings: read-out: IZ; procedure, shortened: as §2
# Escherichia coli [20] = assay: Antimicrobial activity against Escherichia coli at 15 ug after 24 hrs by disk diffusion method; format: functional; settings: read-out: IZ; procedure, shortened: as §2
# Pseudomonas aeruginosa [21] = assay: Antimicrobial activity against Pseudomonas aeruginosa at 15 ug after 24 hrs by disk diffusion method; format: functional; settings: read-out: IZ; procedure, shortened: as §2
# Klebsiella pneumoniae [22] = assay: Antimicrobial activity against Klebsiella pneumoniae at 15 ug after 24 hrs by disk diffusion method; format: functional; settings: read-out: IZ; procedure, shortened: as §2
# Salmonella typhimurium [23] = assay: Antimicrobial activity against Salmonella Typhimurium at 15 ug after 24 hrs by disk diffusion method; format: functional, Salmonella enterica subsp. enterica serovar Typhimurium; settings: Salmonella enterica, read-out: IZ; procedure, shortened: as §2
# Bacillus subtilis [24] = assay: Antimicrobial activity against Bacillus subtilis at 15 ug after 24 hrs by disk diffusion method; format: functional; settings: read-out: IZ; procedure, shortened: as §2
# Staphylococcus aureus [25] = assay: Antimicrobial activity against Staphylococcus aureus at 20 ug after 24 hrs by disk diffusion method; format: functional; settings: read-out: IZ; procedure, shortened: as §2
# Pseudomonas aeruginosa [26] = assay: Antimicrobial activity against Pseudomonas aeruginosa at 20 ug after 24 hrs by disk diffusion method; format: functional; settings: read-out: IZ; procedure, shortened: as §2
# Klebsiella pneumoniae [27] = assay: Antimicrobial activity against Klebsiella pneumoniae at 20 ug after 24 hrs by disk diffusion method; format: functional; settings: read-out: IZ; procedure, shortened: as §2
# Salmonella typhimurium [28] = assay: Antimicrobial activity against Salmonella Typhimurium at 20 ug after 24 hrs by disk diffusion method; format: functional, Salmonella enterica subsp. enterica serovar Typhimurium; settings: Salmonella enterica, read-out: IZ; procedure, shortened: as §2
# Bacillus subtilis [29] = assay: Antimicrobial activity against Bacillus subtilis at 20 ug after 24 hrs by disk diffusion method; format: functional; settings: read-out: IZ; procedure, shortened: as §2
# Staphylococcus aureus [30] = assay: Antimicrobial activity against Staphylococcus aureus at 25 ug after 24 hrs by disk diffusion method; format: functional; settings: read-out: IZ; procedure, shortened: as §2
# Pseudomonas aeruginosa [31] = assay: Antimicrobial activity against Pseudomonas aeruginosa at 25 ug after 24 hrs by disk diffusion method; format: functional; settings: read-out: IZ; procedure, shortened: as §2
# Klebsiella pneumoniae [32] = assay: Antimicrobial activity against Klebsiella pneumoniae at 25 ug after 24 hrs by disk diffusion method; format: functional; settings: read-out: IZ; procedure, shortened: as §2
# Salmonella typhimurium [33] = assay: Antimicrobial activity against Salmonella Typhimurium at 25 ug after 24 hrs by disk diffusion method; format: functional, Salmonella enterica subsp. enterica serovar Typhimurium; settings: Salmonella enterica, read-out: IZ; procedure, shortened: as §2
# Bacillus subtilis [34] = assay: Antimicrobial activity against Bacillus subtilis at 25 ug after 24 hrs by disk diffusion method; format: functional; settings: read-out: IZ; procedure, shortened: as §2
# Escherichia coli [35] = assay: Antimicrobial activity against Escherichia coli at 5 ug after 24 hrs by disk diffusion method; format: functional; settings: read-out: IZ; procedure, shortened: as §2
# Escherichia coli [36] = assay: Antimicrobial activity against Escherichia coli at 20 ug after 24 hrs by disk diffusion method; format: functional; settings: read-out: IZ; procedure, shortened: as §2
# Escherichia coli [37] = assay: Antimicrobial activity against Escherichia coli at 25 ug after 24 hrs by disk diffusion method; format: functional; settings: read-out: IZ; procedure, shortened: as §2
smiles,measurement,setting,value
O=C(O)c1cn(C2CC2)c2cc(N3CCNCC3)c(F)cc2c1=O [CIPROFLOXACIN],Activity,[1],Active
same,Activity,[2],Active
same,MIC50,Staphylococcus aureus [3],0.5 µg/mL
same,MIC90,Staphylococcus aureus [3],1 µg/mL
same,MIC50,Escherichia coli [4],0.015 µg/mL
same,MIC90,Escherichia coli [4],0.03 µg/mL
same,MIC50,Pseudomonas aeruginosa [5],0.125 µg/mL
same,MIC90,Pseudomonas aeruginosa [5],1 µg/mL
same,MIC50,Klebsiella pneumoniae [6],0.03 µg/mL
same,MIC90,Klebsiella pneumoniae [6],0.5 µg/mL
same,MIC50,Salmonella typhi,0.04 µg/mL
same,MIC90,Salmonella typhi,0.15 µg/mL
same,MIC50,Bacillus subtilis [7],0.04 µg/mL
same,MIC90,Bacillus subtilis [7],0.15 µg/mL
same,zone of inhibition at 5 µg/disc,Staphylococcus aureus [8],22 mm
same,zone of inhibition at 5 µg/disc,Pseudomonas aeruginosa [9],12 mm
same,zone of inhibition at 5 µg/disc,Klebsiella pneumoniae [10],24 mm
same,zone of inhibition at 5 µg/disc,Salmonella typhimurium [11],14 mm
same,zone of inhibition at 5 µg/disc,Bacillus subtilis [12],6 mm
same,zone of inhibition at 10 µg/disc,Staphylococcus aureus [13],24 mm
same,zone of inhibition at 10 µg/disc,Escherichia coli [14],16 mm
same,zone of inhibition at 10 µg/disc,Pseudomonas aeruginosa [15],14 mm
same,zone of inhibition at 10 µg/disc,Klebsiella pneumoniae [16],26 mm
same,zone of inhibition at 10 µg/disc,Salmonella typhimurium [17],16 mm
same,zone of inhibition at 10 µg/disc,Bacillus subtilis [18],7 mm
same,zone of inhibition at 15 µg/disc,Staphylococcus aureus [19],26 mm
same,zone of inhibition at 15 µg/disc,Escherichia coli [20],18 mm
same,zone of inhibition at 15 µg/disc,Pseudomonas aeruginosa [21],16 mm
same,zone of inhibition at 15 µg/disc,Klebsiella pneumoniae [22],30 mm
same,zone of inhibition at 15 µg/disc,Salmonella typhimurium [23],18 mm
same,zone of inhibition at 15 µg/disc,Bacillus subtilis [24],9 mm
same,zone of inhibition at 20 µg/disc,Staphylococcus aureus [25],30 mm
same,zone of inhibition at 20 µg/disc,Pseudomonas aeruginosa [26],20 mm
same,zone of inhibition at 20 µg/disc,Klebsiella pneumoniae [27],34 mm
same,zone of inhibition at 20 µg/disc,Salmonella typhimurium [28],22 mm
same,zone of inhibition at 20 µg/disc,Bacillus subtilis [29],10 mm
same,zone of inhibition at 25 µg/disc,Staphylococcus aureus [30],36 mm
same,zone of inhibition at 25 µg/disc,Pseudomonas aeruginosa [31],23 mm
same,zone of inhibition at 25 µg/disc,Klebsiella pneumoniae [32],36 mm
same,zone of inhibition at 25 µg/disc,Salmonella typhimurium [33],24 mm
same,zone of inhibition at 25 µg/disc,Bacillus subtilis [34],12 mm
c1ccc(C2c3cc(Cc4ccc5c(c4)C(c4ccccc4)C4Cn6cccc6C4N5)ccc3NC3c4cccn4CC32)cc1 (stereo not given),Activity,[1],Active
same,Activity,[2],Active
same,MIC50,Staphylococcus aureus [3],128 µg/mL
same,MIC90,Staphylococcus aureus [3],128 µg/mL
same,MIC50,Escherichia coli [4],2 µg/mL
same,MIC90,Escherichia coli [4],8 µg/mL
same,MIC50,Pseudomonas aeruginosa [5],1 µg/mL
same,MIC90,Pseudomonas aeruginosa [5],8 µg/mL
same,MIC50,Klebsiella pneumoniae [6],0.125 µg/mL
same,MIC90,Klebsiella pneumoniae [6],2 µg/mL
same,MIC50,Salmonella typhi,2.51 µg/mL
same,MIC90,Salmonella typhi,5 µg/mL
same,MIC50,Bacillus subtilis [7],0.25 µg/mL
same,MIC90,Bacillus subtilis [7],5 µg/mL
same,zone of inhibition at 5 µg/disc,Staphylococcus aureus [8],9 mm
same,zone of inhibition at 5 µg/disc,Escherichia coli [35],11 mm
same,zone of inhibition at 5 µg/disc,Pseudomonas aeruginosa [9],20 mm
same,zone of inhibition at 5 µg/disc,Klebsiella pneumoniae [10],12 mm
same,zone of inhibition at 5 µg/disc,Salmonella typhimurium [11],10 mm
same,zone of inhibition at 5 µg/disc,Bacillus subtilis [12],7 mm
same,zone of inhibition at 10 µg/disc,Staphylococcus aureus [13],13 mm
same,zone of inhibition at 10 µg/disc,Escherichia coli [14],14 mm
same,zone of inhibition at 10 µg/disc,Pseudomonas aeruginosa [15],24 mm
same,zone of inhibition at 10 µg/disc,Klebsiella pneumoniae [16],16 mm
same,zone of inhibition at 10 µg/disc,Salmonella typhimurium [17],16 mm
same,zone of inhibition at 10 µg/disc,Bacillus subtilis [18],9 mm
same,zone of inhibition at 15 µg/disc,Staphylococcus aureus [19],15 mm
same,zone of inhibition at 15 µg/disc,Escherichia coli [20],16 mm
same,zone of inhibition at 15 µg/disc,Pseudomonas aeruginosa [21],26 mm
same,zone of inhibition at 15 µg/disc,Klebsiella pneumoniae [22],19 mm
same,zone of inhibition at 15 µg/disc,Salmonella typhimurium [23],18 mm
same,zone of inhibition at 15 µg/disc,Bacillus subtilis [24],10 mm
same,zone of inhibition at 20 µg/disc,Staphylococcus aureus [25],17 mm
same,zone of inhibition at 20 µg/disc,Escherichia coli [36],21 mm
same,zone of inhibition at 20 µg/disc,Pseudomonas aeruginosa [26],28 mm
same,zone of inhibition at 20 µg/disc,Klebsiella pneumoniae [27],24 mm
same,zone of inhibition at 20 µg/disc,Salmonella typhimurium [28],22 mm
same,zone of inhibition at 20 µg/disc,Bacillus subtilis [29],12 mm
same,zone of inhibition at 25 µg/disc,Staphylococcus aureus [30],21 mm
same,zone of inhibition at 25 µg/disc,Escherichia coli [37],22 mm
same,zone of inhibition at 25 µg/disc,Pseudomonas aeruginosa [31],30 mm
same,zone of inhibition at 25 µg/disc,Klebsiella pneumoniae [32],26 mm
same,zone of inhibition at 25 µg/disc,Salmonella typhimurium [33],24 mm
same,zone of inhibition at 25 µg/disc,Bacillus subtilis [34],13 mm
